In brackets after ≈: the same amount, converted by molar mass.
What was measured:
Format in all cases: functional
Staphylococcus aureus [1] = assay: Antimicrobial activity against methicillin-resistant Staphylococcus aureus 3202 after 24 hrs by broth microdilution method; conditions: Staphylococcus aureus, 3202, 24 h
Outline: (§1)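 Colonies grown on nutrient agar with 5% ovine blood were suspended in PBS (pH 7.2–7.3), adjusted to 0.5 McFarland, and diluted 1:20 in Mueller–Hinton broth. Compounds were dissolved in DMSO (final ≤2.5%) and tested by NCCLS-modified broth microdilution with drug-free, sterility and broth+DMSO controls.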

Clostridium perfringens = assay: Antimicrobial activity against Clostridium perfringens CNCTC 5770 after 24 hrs by broth microdilution method; conditions: CNCTC 5770, 24 h
Outline: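 Colonies grown on blood agar (nutrient agar, 5% ovine blood) were suspended in PBS pH 7.2–7.3, set to 0.5 McFarland, and diluted 1:20 in MH broth for the final inoculum. Compounds were in DMSO (≤2.5% final), tested by NCCLS-modified microdilution with drug-free, sterility and DMSO controls.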

Pasteurella multocida = assay: Antimicrobial activity against Pasteurella multocida clinical isolate after 24 hrs by broth microdilution method
Outline: (§2)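 Broth microdilution MIC in Mueller–Hinton broth, per modified NCCLS guidelines. Strains were grown on nutrient agar with 5% ovine blood. Colonies were suspended in PBS (pH 7.2–7.3), adjusted to 0.5 McFarland, then diluted 1:20 in MH broth. Compounds were in DMSO, ≤2.5% final. Drug-free, sterility and DMSO controls were included.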

Staphylococcus aureus [2] = assay: Antimicrobial activity against methicillin-resistant Staphylococcus aureus 630 after 24 hrs by broth microdilution method; conditions: Staphylococcus aureus, 630, 24 h; outline: as §1
Bacillus cereus = assay: Antimicrobial activity against Bacillus cereus ATCC 14579 after 24 hrs by broth microdilution method; conditions: ATCC 14579, 24 h; outline: as §2
Staphylococcus aureus [3] = assay: Antimicrobial activity against methicillin-resistant Staphylococcus aureus 63718 after 24 hrs by broth microdilution method; conditions: Staphylococcus aureus, 63718, 24 h; outline: as §1
Staphylococcus aureus [4] = assay: Antimicrobial activity against Staphylococcus aureus ATCC 29213 after 24 hrs by broth microdilution method; conditions: ATCC 29213, 24 h; outline: as §2
[5] = system: Mycolicibacterium smegmatis; assay: Antimycobacterial activity against Mycobacterium smegmatis ATCC 700084 after 3 days; conditions: ATCC 700084, 72 h
Outline: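 Middlebrook 7H9 plus ADC broth microdilution MIC, with compounds in DMSO. Colonies were suspended in sterile water to 0.5 McFarland, then diluted 1:1000 in sterile water. Drug-free, sterility and DMSO controls were included. The visual read followed 3 days of static aerobic incubation at 37 °C in darkness.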

Mycobacterium marinum = assay: Antimycobacterial activity against Mycobacterium marinum CAMP 5644 after 21 days; conditions: CAMP 5644, 504 h
Outline: (§3)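 MIC by broth microdilution in Middlebrook 7H9 with ADC enrichment. Compounds were dissolved in DMSO. Inoculum: colonies in sterile water adjusted to 0.5 McFarland, then diluted 1:1000 in sterile water. Drug-free, sterility and medium+DMSO controls were included. Wells were read visually after static incubation in the dark.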

Mycobacterium kansasii = assay: Antimycobacterial activity against Mycobacterium kansasii DSM 44162 after 7 days; conditions: DSM 44162, 168 h; outline: as §3

With `O=C(Nc1ccc(Cl)c(Cl)c1)c1cc(Cl)ccc1O` the MIC (Staphylococcus aureus [1]) was 0.77 µM (≈ 0.244 µg/mL), the MIC (Clostridium perfringens) was 0.03 µM (≈ 0.0095 µg/mL) and the MIC (Pasteurella multocida) was 0.19 µM (≈ 0.0601 µg/mL). It also gave an MIC (Staphylococcus aureus [2]) of 0.77 µM (≈ 0.244 µg/mL), an MIC (Bacillus cereus) of 0.09 µM (≈ 0.0285 µg/mL) and an MIC (Staphylococcus aureus [3]) of 0.77 µM (≈ 0.244 µg/mL). The MIC (Staphylococcus aureus [4]) was 0.79 µM (≈ 0.25 µg/mL).

In the case of `O=C(Nc1ccccc1)c1cc(Cl)ccc1O`, the MIC [5] is reported as 64.6 µM (≈ 16 µg/mL), the MIC (Staphylococcus aureus [1]) is reported as 16.1 µM (≈ 4 µg/mL) and the MIC (Clostridium perfringens) is reported as greater than 1030 µM. It also gave an MIC (Pasteurella multocida) of 1.01 µM (≈ 0.25 µg/mL), an MIC (Staphylococcus aureus [2]) of 16.1 µM (≈ 4 µg/mL) and an MIC (Bacillus cereus) of 32.3 µM (≈ 8 µg/mL). It also gave an MIC (Staphylococcus aureus [3]) of 32.3 µM (≈ 8 µg/mL), an MIC (Mycobacterium marinum) of 64.6 µM (≈ 16 µg/mL) and an MIC (Staphylococcus aureus [4]) of 16.1 µM (≈ 4 µg/mL). For the same compound, the MIC (Mycobacterium kansasii) was 16.1 µM (≈ 4 µg/mL).

In the case of `O=C(Nc1ccc(Cl)c(Cl)c1)c1ccc(Cl)cc1O`, the MIC [5] is reported as 12.6 µM (≈ 4 µg/mL), the MIC (Staphylococcus aureus [1]) is reported as 0.05 µM (≈ 0.0158 µg/mL) and the MIC (Clostridium perfringens) is reported as 0.2 µM (≈ 0.0633 µg/mL). The MIC (Pasteurella multocida) was 0.2 µM (≈ 0.0633 µg/mL), the MIC (Staphylococcus aureus [2]) was 0.03 µM (≈ 0.0095 µg/mL) and the MIC (Bacillus cereus) was no more than 0.03 µM. For the same compound, the MIC (Staphylococcus aureus [3]) was 0.05 µM (≈ 0.0158 µg/mL), the MIC (Mycobacterium marinum) was 3.16 µM (≈ 1 µg/mL) and the MIC (Staphylococcus aureus [4]) was 0.03 µM (≈ 0.0095 µg/mL). For the same compound, the MIC (Mycobacterium kansasii) was 3.16 µM (≈ 1 µg/mL).

`O=C(Nc1ccc([N+](=O)[O-])cc1)c1cc(Cl)ccc1O` showed an MIC [5] of 13.7 µM (≈ 4 µg/mL), an MIC (Staphylococcus aureus [1]) of 1.71 µM (≈ 0.5 µg/mL) and an MIC (Clostridium perfringens) of 1.71 µM (≈ 0.5 µg/mL). It also gave an MIC (Pasteurella multocida) of 0.03 µM (≈ 0.00878 µg/mL), an MIC (Staphylococcus aureus [2]) of 0.85 µM (≈ 0.249 µg/mL) and an MIC (Bacillus cereus) of 0.85 µM (≈ 0.249 µg/mL). The MIC (Staphylococcus aureus [3]) was 1.71 µM (≈ 0.5 µg/mL), the MIC (Mycobacterium marinum) was 3.42 µM (≈ 1 µg/mL) and the MIC (Staphylococcus aureus [4]) was 0.85 µM (≈ 0.249 µg/mL). The MIC (Mycobacterium kansasii) was no more than 0.43 µM.

`O=C(Nc1ccc(Cl)cc1)c1cc(Cl)ccc1O` showed an MIC [5] of 28.4 µM (≈ 8 µg/mL), an MIC (Staphylococcus aureus [1]) of 56.7 µM (≈ 16 µg/mL) and an MIC (Clostridium perfringens) of 14.2 µM (≈ 4 µg/mL). The MIC (Pasteurella multocida) was 3.54 µM (≈ 0.999 µg/mL), the MIC (Staphylococcus aureus [2]) was 28.4 µM (≈ 8 µg/mL) and the MIC (Bacillus cereus) was 14.2 µM (≈ 4 µg/mL). The MIC (Staphylococcus aureus [3]) was 56.7 µM (≈ 16 µg/mL), the MIC (Mycobacterium marinum) was 7.08 µM (≈ 2 µg/mL) and the MIC (Staphylococcus aureus [4]) was 28.4 µM (≈ 8 µg/mL). It also gave an MIC (Mycobacterium kansasii) of 7.08 µM (≈ 2 µg/mL).

In the case of `O=C(Nc1ccc(Br)cc1)c1cc(Cl)ccc1O`, the MIC [5] is reported as 24.5 µM (≈ 8 µg/mL), the MIC (Staphylococcus aureus [1]) is reported as 0.76 µM (≈ 0.248 µg/mL) and the MIC (Clostridium perfringens) is reported as 3.06 µM (≈ 0.999 µg/mL). For the same compound, the MIC (Pasteurella multocida) was 0.19 µM (≈ 0.062 µg/mL), the MIC (Staphylococcus aureus [2]) was 0.76 µM (≈ 0.248 µg/mL) and the MIC (Bacillus cereus) was 0.38 µM (≈ 0.124 µg/mL). For the same compound, the MIC (Staphylococcus aureus [3]) was 0.76 µM (≈ 0.248 µg/mL), the MIC (Mycobacterium marinum) was 12.2 µM (≈ 4 µg/mL) and the MIC (Staphylococcus aureus [4]) was 0.76 µM (≈ 0.248 µg/mL). For the same compound, the MIC (Mycobacterium kansasii) was 6.12 µM (≈ 2 µg/mL).

In the case of `O=C(Nc1ccc(C(F)(F)F)cc1)c1cc(Cl)ccc1O`, the MIC [5] is reported as 12.7 µM (≈ 4 µg/mL), the MIC (Staphylococcus aureus [1]) is reported as 0.2 µM (≈ 0.0631 µg/mL) and the MIC (Clostridium perfringens) is reported as 1.58 µM (≈ 0.499 µg/mL). The MIC (Pasteurella multocida) was 0.2 µM (≈ 0.0631 µg/mL), the MIC (Staphylococcus aureus [2]) was 0.2 µM (≈ 0.0631 µg/mL) and the MIC (Bacillus cereus) was 0.1 µM (≈ 0.0316 µg/mL). The MIC (Staphylococcus aureus [3]) was 0.1 µM (≈ 0.0316 µg/mL), the MIC (Mycobacterium marinum) was no more than 0.4 µM and the MIC (Staphylococcus aureus [4]) was 0.03 µM (≈ 0.00947 µg/mL). It also gave an MIC (Mycobacterium kansasii) of 1.58 µM (≈ 0.499 µg/mL).

Compound `COc1ccc(NC(=O)c2cc(Cl)ccc2O)cc1` has an MIC (Staphylococcus aureus [1]) greater than 921 µM, an MIC (Clostridium perfringens) greater than 921 µM and an MIC (Pasteurella multocida) of 28.8 µM (≈ 8 µg/mL). For the same compound, the MIC (Staphylococcus aureus [2]) was greater than 921 µM, the MIC (Bacillus cereus) was greater than 921 µM and the MIC (Staphylococcus aureus [3]) was greater than 921 µM. For the same compound, the MIC (Staphylococcus aureus [4]) was greater than 921 µM.

`COc1ccc(NC(=O)[C@@H](NC(=O)c2cc(Cl)ccc2O)C(C)C)cc1` was tested, and the MIC (Staphylococcus aureus [1]) was greater than 679 µM, the MIC (Clostridium perfringens) was greater than 679 µM and the MIC (Pasteurella multocida) was greater than 679 µM. For the same compound, the MIC (Staphylococcus aureus [2]) was greater than 679 µM, the MIC (Bacillus cereus) was greater than 679 µM and the MIC (Staphylococcus aureus [3]) was greater than 679 µM. It also gave an MIC (Staphylococcus aureus [4]) greater than 679 µM.

`Cc1ccc(NC(=O)[C@H](C)NC(=O)c2cc(Cl)ccc2O)cc1` gave an MIC (Staphylococcus aureus [1]) greater than 769 µM, an MIC (Clostridium perfringens) greater than 769 µM and an MIC (Pasteurella multocida) greater than 769 µM. The MIC (Staphylococcus aureus [2]) was greater than 769 µM, the MIC (Bacillus cereus) was greater than 769 µM and the MIC (Staphylococcus aureus [3]) was greater than 769 µM. It also gave an MIC (Staphylococcus aureus [4]) greater than 769 µM.

Compound `CC(C)[C@H](NC(=O)c1cc(Cl)ccc1O)C(=O)Nc1ccc(C(F)(F)F)cc1` has an MIC [5] of 77.1 µM (≈ 32 µg/mL), an MIC (Staphylococcus aureus [1]) of 4.82 µM (≈ 2 µg/mL) and an MIC (Clostridium perfringens) of 4.82 µM (≈ 2 µg/mL). It also gave an MIC (Pasteurella multocida) greater than 617 µM, an MIC (Staphylococcus aureus [2]) of 4.82 µM (≈ 2 µg/mL) and an MIC (Bacillus cereus) of 2.41 µM (≈ 1 µg/mL). For the same compound, the MIC (Staphylococcus aureus [3]) was 9.64 µM (≈ 4 µg/mL), the MIC (Mycobacterium marinum) was 77.1 µM (≈ 32 µg/mL) and the MIC (Staphylococcus aureus [4]) was 4.82 µM (≈ 2 µg/mL). The MIC (Mycobacterium kansasii) was 38.6 µM (≈ 16 µg/mL).

With `CC(C)[C@H](NC(=O)c1ccc(Cl)cc1O)C(=O)Nc1ccc(Br)cc1` the MIC [5] was 150 µM (≈ 63.9 µg/mL), the MIC (Staphylococcus aureus [1]) was 9.39 µM (≈ 4 µg/mL) and the MIC (Clostridium perfringens) was 9.39 µM (≈ 4 µg/mL). For the same compound, the MIC (Pasteurella multocida) was greater than 601 µM, the MIC (Staphylococcus aureus [2]) was 9.39 µM (≈ 4 µg/mL) and the MIC (Bacillus cereus) was 2.34 µM (≈ 0.996 µg/mL). The MIC (Staphylococcus aureus [3]) was 18.8 µM (≈ 8 µg/mL), the MIC (Mycobacterium marinum) was 150 µM (≈ 63.9 µg/mL) and the MIC (Staphylococcus aureus [4]) was 9.39 µM (≈ 4 µg/mL). The MIC (Mycobacterium kansasii) was 75.2 µM (≈ 32 µg/mL).

With `CC(C)[C@H](NC(=O)c1ccc(Cl)cc1O)C(=O)Nc1ccc(Cl)c(Cl)c1` the MIC [5] was 77 µM (≈ 32 µg/mL), the MIC (Staphylococcus aureus [1]) was 2.4 µM (≈ 0.998 µg/mL) and the MIC (Clostridium perfringens) was 38.5 µM (≈ 16 µg/mL). It also gave an MIC (Pasteurella multocida) greater than 615 µM, an MIC (Staphylococcus aureus [2]) of 2.4 µM (≈ 0.998 µg/mL) and an MIC (Bacillus cereus) of 1.2 µM (≈ 0.499 µg/mL). The MIC (Staphylococcus aureus [3]) was 4.81 µM (≈ 2 µg/mL), the MIC (Mycobacterium marinum) was 77 µM (≈ 32 µg/mL) and the MIC (Staphylococcus aureus [4]) was 2.4 µM (≈ 0.998 µg/mL). It also gave an MIC (Mycobacterium kansasii) of 77 µM (≈ 32 µg/mL).

From ChEMBL document CHEMBL2434928, “New derivatives of salicylamides: Preparation and antimicrobial activity against various bacterial species” (2013)
